From PubChem BioAssay
Compounds with a hit are over-represented: about 4.1% of the library has one in this group of screens.
FID counter: displaces DNA intercalator in HCV helicase counter-screen | DNA fluorescent intercalator displacement, fluorescence | inhibition, % at 7.9 µM | 290,000 compounds, 0.17% hits; in the data active = inhibition above about 37%;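 note: 0% = vehicle and 100% = reference compound; higher means more ethidium bromide displaced from hairpin DNA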
MEKK3 PB1 HTS: modulators (inhibitors or enhancers) of MEK5 binding to human MEKK3 PB1 domain; Q99759; bead-based flow cytometry, Alexa488-MEK5 binding to MEKK3; actives lie on both sides; 0 = blocked by unlabeled MEK5, 100 = vehicle; binding response (% of control), % at 10 µM; 290,000 compounds, 1.4% hits; AID 1529;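 active = binding response more than 3 SD above or below the average of its plate-row segment, actives on both sides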;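 note: Alexa488 bead fluorescence after subtracting the streptavidin-only scavenger bead signal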
Target sequence (Q99759 whole entry, looked up, the tested form may be a part): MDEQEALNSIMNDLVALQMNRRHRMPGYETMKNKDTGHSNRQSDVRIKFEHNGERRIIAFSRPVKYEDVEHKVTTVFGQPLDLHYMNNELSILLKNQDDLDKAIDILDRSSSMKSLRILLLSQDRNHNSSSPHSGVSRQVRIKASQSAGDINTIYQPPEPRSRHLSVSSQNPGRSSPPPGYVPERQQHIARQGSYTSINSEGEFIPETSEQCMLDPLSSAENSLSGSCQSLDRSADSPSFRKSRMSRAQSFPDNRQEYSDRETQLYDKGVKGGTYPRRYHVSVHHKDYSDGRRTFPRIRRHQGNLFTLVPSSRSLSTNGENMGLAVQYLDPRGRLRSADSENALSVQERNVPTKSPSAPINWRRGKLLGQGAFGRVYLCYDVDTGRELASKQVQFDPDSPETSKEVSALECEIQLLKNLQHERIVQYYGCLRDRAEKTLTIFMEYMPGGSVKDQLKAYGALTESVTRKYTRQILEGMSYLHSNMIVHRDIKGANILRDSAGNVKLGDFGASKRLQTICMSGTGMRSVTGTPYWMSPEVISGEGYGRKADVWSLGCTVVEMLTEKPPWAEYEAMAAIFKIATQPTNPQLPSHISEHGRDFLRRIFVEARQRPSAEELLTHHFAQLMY
HCV NS3 hel inh: HCV NS3 helicase inhibition. 290,000 compounds, 0.56% hits. NS3 helicase DNA unwinding, Cy5 molecular beacon fluorescence. inhibition, % at 10.9 µM;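 active = inhibition above the mean of all tested compounds plus 3 SD, set per campaign, cut at about 35% in these data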;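 note: 0% = DMSO wells and 100% = thioflavine S control wells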
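assay system = NS3 helicase fragment of HCV | buffer or medium = MOPS pH 6.5, MgCl2, DTT, Tween20, BSA | timing = 60 min unwinding reaction at 25 °C after ATP addition | signal = Cy5 beacon fluorescence read at start and 1 h | read-out basis = % inhibition of unwinding | control set = low DMSO, high thioflavine S at 110 µM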
MEKK2 WT-MEK5: raises or lowers MEK5 binding to wildtype human MEKK2 PB1 domain. 290,000 compounds, 1.1% hits. binding response (% of control), % at 10 µM. Q9Y2U5. bead flow cytometry, Alexa488-MEK5 binding to MEKK2 WT; actives lie on both sides; in the data active = binding response below about 67% or above about 130%
T cruzi repl: T. cruzi replication inhibition; T. cruzi beta-gal in NIH3T3, luminescence, 90 h; 300,000 compounds, 1.4% hits; inhibition, % (no concentration beside the values);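 active = mean inhibition across valid replicates above about 55%, limit read from the data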;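 note: signal also drops with host cell toxicity which is not excluded here; 0% = plate median of DMSO wells and 100% = zero luminescence signal; higher percent means less beta-gal luminescence so fewer parasites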
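System: NIH/3T3 fibroblasts plus reporter T. cruzi. Medium: DMEM plus 2% FBS. Probe or stimulus: 5000 reporter trypomastigotes per well. Compound: single 50 nL compound addition per well in DMSO. Incubation: co-culture of at least 90 h after 3 h attachment. Detection: GalScreen β-gal luminescence, detergent lysis, 60 min. Evaluation: parasite load inhibition, %.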
MEKK2mut PB1 HTS: signal of MEK5 binding to mutant human MEKK2 PB1 domain; bead flow cytometry, Alexa488-MEK5 binding to MEKK2 mutant; percent response, % at 10 µM; 290,000 compounds, 0.35% hits; AID 1530; in the data active = percent response above about 24%, passing the limit was not always enough
An asterisk follows results filed as active; . = not tested or not shown; [ ] = another dose, or the depositor's remark.

SMILES	FID counter	MEKK3 PB1 HTS	HCV NS3 hel inh	MEKK2 WT-MEK5	T cruzi repl	MEKK2mut PB1 HTS
COc1ccc(C(=O)COC(=O)C(CC(C)C)N2C(=O)c3ccccc3C2=O)cc1 (configuration not stated)	-19	100	-13	99	-3	2
CN(C)CCN(C(=O)/C=C/c1cccs1)c1nc2ccc(F)cc2s1	-11	102	-23	127	43	21
Cc1nc(N2CCCCC2)c(C#N)c(C)c1[N+](=O)[O-]	1	89	2	170*	10	-48
Nc1ccccc1Nc1cc(-c2ccccc2)nn1-c1ccccc1	-6	112	-1	107	55*	3
CCCCN(CC)S(=O)(=O)c1ccc(C(=O)Nc2nnc(-c3cccs3)o2)cc1	-22	113	24	116	63*	7
CC1Cc2ccccc2N1C(=O)CSc1nc2c(c(=O)n(C)c(=O)n2C)n1Cc1ccccc1 (configuration not stated)	2	97	-5	92	57*	-5
Cc1cc(NCc2ccccn2)n2nc(C)c(-c3ccccc3)c2n1	-16	98	-20	95	.	-2
Cc1c(C)c2ccc(OC(C)C(=O)NCCCN3CCOCC3)c(C)c2oc1=O (configuration not stated)	12	102	2	102	5	0
CCc1cccc(CC)c1NC(=S)/C(=C(\[O-])c1ccc(Cl)s1)[n+]1ccccc1	-5	98	-12	98	-2	0
Cc1cc(C)n2nc(C(=O)NCc3cccc(C(F)(F)F)c3)nc2n1	-8	110	-2	102	76*	3
CCN(CC)S(=O)(=O)c1cc(C)ccc1SC	0	99	8	99	8	-1
Cc1ccc(OCCCCN2CCCCC2)c(C)c1	4	106	-4	109	29	11
CCN(CC)c1ccc(NC(=O)c2ccc3c(c2)c(C)c(C)n3C)cc1	-1	79	-24	74	69*	-13
CN(Cc1ccccc1)C(=O)C1CCN(S(=O)(=O)c2ccc(-n3cnnn3)cc2)CC1	-31	98	1	89	2	-6
CC1=Nc2ccccc2/C1=C/c1c(N)n2c(S(=O)(=O)C(C)C)nsc2nc1=O	-25	86	30	78	-8	-18
CC(=O)Nc1ccc(Nc2ccc3c4c(cc(=O)n3C)-c3ccccc3C(=O)c24)cc1	4	94	1	95	56*	0
Cc1cc(N)c2cc(NC(=O)/C=C/c3ccccc3Cl)ccc2n1	31	104	20	252*	51	117*
O=C1CC(NNC(=O)c2cccc(F)c2)C(=O)N1 (configuration not stated)	-5	96	4	96	-5	-4
COc1ccc(CCNC(=O)c2cc3c(=O)n4ccccc4nc3n(CC3CCCO3)c2=N)cc1OC (configuration not stated)	10	95	-1	96	24	-2
CN(CCOc1ccccc1)C(=O)c1cc([N+](=O)[O-])cc([N+](=O)[O-])c1	0	87	-5	96	64*	-6
COc1ccc(Cl)cc1NC(=O)C[n+]1ccccc1	3	105	-17	108	-14	3
COC(=O)c1[nH]c2cc(C)ccc2c1NC(=O)CN1CCN(c2ccccc2OC)CC1	-32	100	-12	97	20	9
COc1cccc(N(C(=O)CNC(=O)c2ccco2)C(C(=O)NC2CCCC2)c2cccnc2)c1 (configuration not stated)	-32	102	0	106	-7	5
O=S(=O)(c1ccc2c(c1)C(=NO)c1cc(S(=O)(=O)N3CCCCC3)ccc1-2)N1CCCCC1	0	95	-1	88	77*	-3
CSc1ccc(NC(=O)Nc2cccn(Cc3ccccc3F)c2=O)cc1	-11	106	-11	103	59*	0
SMILES	FID counter	MEKK3 PB1 HTS	HCV NS3 hel inh	MEKK2 WT-MEK5	T cruzi repl	MEKK2mut PB1 HTS
COc1ccc(N2CCN(c3ncnc4scc(-c5ccc(C)cc5)c34)CC2)cc1	-32	100	-21	96	58*	0
O=C(NCc1cn(-c2ccccc2)nc1-c1ccc(F)cc1)c1cccc([N+](=O)[O-])c1	4	97	-3	106	61*	6
COc1ccc(OC)c(CCNC(=O)CCc2cn(C)c3ccccc23)c1	-32	107	8	105	-16	5
Fc1ccc(NC(=S)Nc2cc(Cl)ccc2Cl)cc1	4	115	6	107	-13	0
Cc1[nH]c2ccccc2c1CCN(Cc1cccnc1)C(=S)Nc1cccc(F)c1	-9	93	-21	102	58*	-2
O=C(CSCc1ccc(Br)cc1)N1CCCC1	-7	103	0	104	2	6
COc1ccc(C(c2nnnn2C(C)C)N2CCN(C(=O)c3ccco3)CC2)cc1 (configuration not stated)	-27	53*[inhibitor]	5	46*[inhibitor]	0	-20
O=C(CN1CCCCC1)N1CCCc2c1c(=O)oc1ccc(OCc3ccccc3)cc21	5	112	-43	111	23	8
CCC(NC(=O)c1ccc([N+](=O)[O-])cc1[N+](=O)[O-])c1ccccc1 (configuration not stated)	-12	102	-2	100	58*	4
Cc1cccc(OCC(=O)Nc2ccc(NC(=O)c3ccco3)cc2)c1	-25	100	-11	99	-4	-2
COCc1ccc(C(=O)NC2CCCc3c2cnn3-c2ccc(C)c(C)c2)o1 (configuration not stated)	-36	102	11	105	6	3
CCOC(=O)Cc1csc(NC(=O)c2c(O)c3c(n(CC(C)C)c2=O)CCCC3)n1	-11	100	-18	-3.0*	-8	2
O=S(=O)(c1ccccc1)N1N=C(c2ccc(Br)cc2)CC1c1ccco1 (configuration not stated)	-15	102	-3	17*	19	17
c1ccc(CC2CCN(C3=Nc4cccc5cccc3c45)CC2)cc1	9	.	-19	.	66*	.
CCOC(=O)c1c(S(=O)(=O)NCCc2ccccc2)c(C)n(C)c1C	-32	102	9	100	7	1
CCCNC(=O)c1ccc2nc(-c3ccccc3)c(-c3ccccc3)nc2c1	-4	106	5	104	30	8
Clc1ccc2[nH]c3c(NCCCN4CCOCC4)ncnc3c2c1	38*	96	-15	121	-8	10
Cn1cccc1C(=O)Nc1nc(-c2ccccn2)cs1	-8	100	14	100	66*	-1
